Measurements: ChEMBL document CHEMBL1649309, “Foreign travel is a major risk factor for colonization with Escherichia coli producing CTX-M-type extended-spectrum beta-lactamases: a prospective study with Swedish volunteers” (Antimicrob Agents Chemother, 2010)
Calls of active or inactive are those of the source. The calls are words filed in the database; no cut-off is given here.

Test system: Escherichia coli
Experiment: Antimicrobial activity against ESBL producing Escherichia coli assessed as susceptible isolates by Etest in presence of beta-lactamase inhibitor Tazobactam
Assay type: functional, organism-based
In short: (§1)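 24 ESBL-producing E. coli strains acquired during travel, isolated from post-travel rectal swabs of Swedish travellers. Swabs were enriched in LB broth with cefotaxime 2.5 μg/ml, then plated on MacConkey agar with cefotaxime and ceftazidime discs, overnight at 35°C in room air. ESBL production was confirmed by disc-diffusion synergy test and CTX-M by PCR. Susceptibility was measured by Etest and interpreted per EUCAST guidelines.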

Q: Which Activity does the source give for CCN1CCN(C(=O)N[C@@H](C(=O)N[C@@H]2C(=O)N3[C@@H]2SC(C)(C)[C@@H]3C(=O)O)c2ccccc2)C(=O)C1=O here?
A: Active

Test system: Escherichia coli
Experiment: Antimicrobial activity against ESBL producing Escherichia coli assessed as susceptible isolates by Etest
Assay type: functional, organism-based
In short: as §1

Q: Which Activity does the source give for O=C1CN(/N=C/c2ccc([N+](=O)[O-])o2)C(=O)N1 here?
A: Active

Q: O=C(O)c1cn(C2CC2)c2cc(N3CCNCC3)c(F)cc2c1=O was tested. Which Activity did it give?
A: Active

Q: With C[C@@H](O)[C@H]1C(=O)N2C(C(=O)O)=C(SCCNC=N)C[C@H]12 as the molecule, how does the Activity read?
A: Active

Q: For CC1(C)S[C@@H]2[C@H](/N=C/N3CCCCCC3)C(=O)N2[C@H]1C(=O)O, which Activity is on record?
A: Active

Q: C[C@@H](O)[C@H]1C(=O)N2C(C(=O)O)=C(S[C@@H]3CN[C@H](C(=O)N(C)C)C3)[C@H](C)[C@H]12 was tested. Which Activity did it give?
A: Active

Q: For C[C@@H](O)[C@H]1C(=O)N2C(C(=O)O)=C(S[C@@H]3CN[C@H](C(=O)Nc4cccc(C(=O)O)c4)C3)[C@H](C)[C@H]12, which Activity is on record?
A: Active

Test system: Escherichia coli
Experiment: Antimicrobial activity against ESBL producing Escherichia coli assessed as resistant isolates by Etest
Assay type: functional, organism-based
In short: as §1

Q: With GENTAMICIN as the molecule, how does the Activity read?
A: inactive

Q: For C[C@@H]1O[C@@H]1P(=O)(O)O, which Activity is on record?
A: inactive

Q: For NC[C@H]1O[C@H](O[C@H]2[C@H](O)[C@@H](O[C@H]3O[C@H](CO)[C@@H](O)[C@H](N)[C@H]3O)[C@H](N)C[C@@H]2N)[C@H](N)C[C@@H]1O, which Activity is on record?
A: inactive
